High-throughput results: PubChem BioAssay, Columbia University Molecular Screening Center
Insulin prom act = TRM-6 insulin promoter activation. hit rate 0.81% among 130,000. AID 1296. activation, % at 2 µM. TRM-6 cells (human fetal islet line), insulin promoter eGFP reporter, imaging; plate-scaled: unstimulated 0, stimulated control 100;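 active = activation at 2 µM above a set limit, confirmed on inspection of the cell images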;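 also: share of cells whose green reporter signal exceeds an intensity cutoff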
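System – TRM-6 insulin promoter–eGFP reporter cells · Probe or stimulus – 0.75 µM tamoxifen as reporter inducer · Dosing – single-point 2 µM compound dose · Incubation – tamoxifen pre-incubation 15 h overnight, then compound exposure 48 h at 37 °C · Measured by – fixed-cell fluorescence microscopy, eGFP plus Hoechst · Evaluation – percent GFP-positive cells normalized to per-plate controls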
Starred values were filed as active, the others as inactive. Shown is part of a subset that was picked to be rich in hits.

SMILES	Insulin prom act
CC(C)Cc1nc2sc3c(=O)[nH]cnc3c2c2c1CCCC2	-7.0
Cc1ccc(C(=O)NCCSC(C)(C)C)cc1[N+](=O)[O-]	-8.3
Cc1nn(-c2ccccc2)c2sc(-c3nnc(SCC(=O)O)o3)cc12	0.0
CC(C)(C)NC(=O)CN(C(=O)CS(=O)CC(=O)Nc1ccc(F)cc1)c1ccc2c(c1)OCCO2 (stereo not given)	-9.1
Cc1nnc(NC(=O)c2cccc(NC(=O)C(C)C)c2)s1	-5.4
Cc1ccc(CNC(=O)C2CCCN(S(=O)(=O)c3c(C)noc3C)C2)cc1 (stereo not given)	114.3
CC1C(=O)NN=C1C(=O)N/N=C\C(Br)=C\c1ccccc1 (stereo not given)	-8.3
COc1cccc(NC(=O)CSc2nnc(-c3ccoc3C)n2CC2CCCO2)c1 (stereo not given)	5.6
CC(C)(C)NC(=S)NCc1cccnc1	0.0
c1ccc(CN2CCOCC2)cc1	-8.6
CCCN1C(=O)CC(c2ccco2)Sc2ccccc21 (stereo not given)	3.2
CCc1ccc(S(=O)(=O)NCc2csc(-c3cccnc3)n2)s1	857.1*
CCCc1ccc(C(C)NC(=O)c2cnccn2)cc1 (stereo not given)	8.6
CCCCOC(=O)c1ccc(N/C(=N\S(=O)(=O)c2ccccc2)c2ccccc2)cc1	-6.5
CCOc1ccc(NC(=O)c2sc(N3CCOCC3)nc2-c2ccccc2)cc1	-6.5
O=C(CO/N=C/c1cccc([N+](=O)[O-])c1)NC1CCCCCC1	450.0*
CC(=C/C(=O)O)/C=C/c1ccco1	-5.6
COc1ccccc1N1CCN(c2nc3c(C)cccn3c(=O)c2C=O)CC1	2.2
COC(=O)c1oc2ccc(Cl)cc2c1-n1cccc1	2.6
O=C(Cn1c(=O)oc2ccccc21)c1ccccc1	-72.6
N/C(=N\OC(=O)CCc1ccccc1)c1ccc(Br)cc1	9.7
O=C(O)C1C2C=CC(C2)C1C(=O)Nc1cccc(F)c1 (stereo not given)	-5.4
O=c1c(-c2ccco2)[n+]([O-])c2ccccc2n1OCc1ccccn1	-5.3
Cc1cccc(-n2c(C)cc(C=C3C(=O)c4ccccc4C3=O)c2C)c1	6.7
CCOC(=O)C1C(=O)CC(O)(c2ccccc2)CC1c1ccccc1 (stereo not given)	142.9*
SMILES	Insulin prom act
CCCCC/C(=N\NC(=O)CCC(=O)NCc1ccccc1)c1ccccc1	371.4*
CCn1c(SCC(=O)Nc2nc3ccc(C)cc3s2)nc2c(c1=O)SC(C)C2 (stereo not given)	0.0
COc1ccccc1N(C(=O)CN1C(=O)c2ccccc2S1(=O)=O)C(C(=O)NCC1CCCO1)c1ccc(F)cc1 (stereo not given)	-5.6
Cc1ccccc1NC(=O)c1c(Cl)nc(C)c(Cl)c1C	156.3
O=C(Nc1cc2c(oc1=O)CCCC2=O)c1cccc(Cl)c1	-7.1
CN(CC(=O)Nc1ccncc1)S(=O)(=O)c1ccccc1	6.7
COc1ccc(CCNC(=O)/C=C/C(=O)O)cc1	0.0
Cc1cc(CNC(=O)c2cccc([N+](=O)[O-])c2C)c2ccccc2n1	7.7
COC(=O)c1[nH]c2ccccc2c1NC(=O)CN1CCN(c2cccc(OC)c2)C(C)C1 (stereo not given)	-9.4
CCc1ccccc1Nc1nc(N)nc(CSCC(=O)c2cc(C)n(C)c2C)n1	7.1
CCOC(=O)N1CCN(C(=O)C2CCN(S(=O)(=O)c3ccc(Br)s3)CC2)CC1	0.0
CCCCS(=O)CC(COCc1ccccc1)OC(=O)CSc1nc(C)cc(C)n1 (stereo not given)	0.0
Clc1ccccc1Cn1nnc(-c2cccs2)n1	569.2*
CS(=O)(=O)N(CC(=O)N/N=C/c1ccco1)c1ccccc1Br	0.0
Cc1nnc(NC(=O)CSc2nnc(Cc3ccccc3)n2-c2ccccc2)s1	660.0*
Cc1nc2c(cc1C#N)C(=O)c1ccccc1-2	9.7
CN(C)S(=O)(=O)c1cccc(C(=O)NCCc2ccccc2)c1	-7.7
CCOc1ccc(CN2C(=O)c3ccccc3C2C(=O)NCc2cccnc2)cc1 (stereo not given)	163.6
COCCCNC(=O)CNC(=O)c1cn(-c2ccccc2OC)c(=O)c2ccccc12	0.0
O=C(NCC1COc2ccccc2O1)C1C2C=CC3(CN(Cc4cccs4)C(=O)C13)O2 (stereo not given)	-5.3
Nc1ccc(C(=O)OCC(=O)N2CCN(C(=O)c3ccco3)CC2)cc1[N+](=O)[O-]	-1.6
NC(=O)CSCc1nc2ccccc2s1	8.6
Clc1ccc2oc(-c3ccccc3)cc(=NCCCN3CCOCC3)c2c1	321.4*
CC1(c2ccc([N+](=O)[O-])c(CS(=O)(=O)c3ccccc3)c2)OCCO1	627.3*
COC(=O)c1[nH]c2ccc(C)cc2c1NC(=O)Nc1ccccc1OC	0.0
SMILES	Insulin prom act
COc1ccc(S(=O)(=O)N(C)CC(=O)N2CCCCC2)cc1Cl	233.3
Cc1ccc2c(c1)[C@@H](O)C[C@@H](C)N2N=O	-2.9
CCN(CC)C(=O)c1ccc(C)c(Br)c1	356.3
O=C(NCc1ccccn1)C1CCN(S(=O)(=O)c2ccccc2)CC1	0.0
Fc1ccc(-c2nc3nc4ccccc4nc3n2Cc2ccco2)cc1	-7.7
CCc1c(C)c(C#N)c2nc3ccccc3n2c1NCC1CCCO1 (stereo not given)	79.3*
COCCNC(=S)NC(=O)c1ccc(C(C)(C)C)cc1	-5.9
COc1ccccc1N1CCN(c2cc(N3CCCC3)nc(C)n2)CC1	0.0
c1ccc(Oc2cc(-n3cccn3)ncn2)cc1	9.4
CCC(CC)c1nnc(NC(=O)CS(=O)(=O)Cc2ccccc2)s1	-42.9
CC(C)NC(=O)/C(C#N)=C\c1ccc(N(C)C)o1	560.0*
Cc1cc(=O)oc2cc(OC(C)C(=O)Nc3nccs3)ccc12 (stereo not given)	256.8
O=C1C(Cl)=C(Nc2ccc(F)cc2)C(=O)N1CCc1ccccc1	171.0
CCC(=O)N1C(=O)C2(Nc3ccccc3N2)c2ccccc21	8.1
O=C1OC(Cc2ccccn2)C(=O)C1=C1SCCS1 (stereo not given)	3.4
CCCn1nnnc1SCC(=O)NNC(=O)C1CCCCC1	-7.1
COc1ccc(C(=O)Cn2c(NCCO)nc3ccccc32)cc1	7.7
O=C(CN1CCCCC1)N/N=C/c1ccccc1OCc1ccccc1	0.0
CCSc1nc2ccccc2c(=O)n1OCC(=O)OC	0.0
COc1ccc(C(C)=O)cc1CSc1nncn1C	0.0
O=C(c1ccc(F)cc1)c1cn[nH]c1-c1ccccc1O	171.0*
Cc1ccc(NCc2nnc(SCC(=O)Nc3nnc(C)s3)n2C)cc1	-8.3
COc1ccc(NC(=O)CSc2nnc(-c3ccoc3C)n2CC2CCCO2)cc1 (stereo not given)	506.3*
O=C(Nc1ccc(F)c(F)c1)NC1CCCCC1	-4.2
Cc1cc(=O)[nH]c(N/N=C/C2=C(N3CCOCC3)C(=C\c3ccc(Cl)cc3)/CC2)n1	-3.2
SMILES	Insulin prom act
CCN(CC)S(=O)(=O)c1cccc(C(=O)N2CC(O)CC2C(=O)O)c1 (stereo not given)	442.9*
CCOc1ncccc1C(=O)N1CCN(Cc2ccc3c(c2)OCO3)CC1	6.7
O=C1CCCCC1C(Nc1ccc(Cl)cc1)c1ccccc1 (stereo not given)	213.8*
COc1ccc(NS(=O)(=O)c2cc(C(=O)N3CCN(C(C)=O)CC3)ccc2Cl)cc1	6.7
Cc1ccc(-c2cccc(NC(=O)C3C(C(=O)O)[C@@H]4C=C[C@H]3C4)c2)o1 (stereo not given in full)	154.5*
O=C(CN1C(=O)NC2(CCCC2)C1=O)Nc1cccc(-c2nnc3n2CCCCC3)c1	-71.4
COc1ccc(CNC(=O)COc2cc(=O)n(C)c3ccccc23)cc1	-6.7
O=C1CCC/C(=N/NC(=O)c2ccc(NS(=O)(=O)c3cccs3)cc2)C1	-9.1
COc1cc(N2CCCC2)c(OC)cc1/C=C(/C#N)c1ccc(Br)cc1	86.7*
Cc1ccc(S(=O)(=O)N2CCCC2C(=O)OCc2ccco2)cc1 (stereo not given)	578.6*
Cc1nn2c3c(cnc2c1-c1ccccc1)C(=O)CC(c1ccco1)C3 (stereo not given)	136.4*
